Data as given in ChEMBL document CHEMBL3352355, “Synthesis of novel polysubstituted (2SR,4RS)-2-heteroaryltetrahydro-1,4-epoxy-1-benzazepines and cis-2-heteroaryl-4-hydroxytetrahydro-1H-1-benzazepines as antiparasitic agents” (Eur J Med Chem, 2014).

What was measured:
[1] = system: Trypanosoma cruzi; assay: Antiparasitic activity against epimastigote stage of Trypanosoma cruzi infected in Vero cells assessed as parasite growth inhibition […] by hemocytometery; type: functional, organism-based
Summary of the method: (§1)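 Exponential-phase T. cruzi Sylvio X10 epimastigotes (LIT medium with hiFCS) or L. (L.) infantum MHOM/BR/74/PP75 promastigotes (RPMI 1640, hemin, HEPES, 10% hiFCS) were exposed to threefold serial dilutions (0.3–300 µg/mL) for 72 h at 28 °C. Viable parasites were counted by hemocytometer with 0.25% eosin yellow. IC50 came from sigmoidal regression, given as mean ± SD.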

[2] = Selectivity index, ratio of CC50 for African green monkey Vero cells to IC50 for epimastigote stage of Trypanosoma cruzi; type: functional
Summary of the method: (§2)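 Selectivity index was calculated as CC50 in Vero (T. cruzi) or THP-1 (L. infantum) cells divided by parasite IC50. Both values came from 72 h mammalian-cell MTT assays and the parasite assays; SI ≥ 3 was defined as parasite-selective.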

[3] = system: Trypanosoma cruzi; assay: Antiparasitic activity against amastigote stage of Trypanosoma cruzi infected in Vero cells assessed as parasite growth inhibition after 24 hrs by hemocytometery; type: functional, organism-based; details: Trypanosoma cruzi, Vero, 24 h; read-out: IC50
Summary of the method: (§3)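 Host cells were Vero for T. cruzi (infected with tissue-derived trypomastigotes) and THP-1 (PMA-transformed, 10 ng/mL) for L. (L.) infantum (infected with late-phase promastigotes), at 1:10 cell:parasite for 24 h. Serial dilutions were given as two doses, the second on day 3 with a medium change. Read-out was % infected cells on methanol-fixed, Giemsa-stained slides (300 cells). IC50 came from sigmoidal regression; experiments in duplicate, concentrations in triplicate.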

[4] = system: Leishmania infantum; assay: Antiparasitic activity against amastigote stage of Leishmania infantum infected in THP1 cells assessed as parasite growth inhibition after 24 hrs by hemocytometery; type: functional, organism-based, THP-1; details: Leishmania infantum, THP-1, 24 h; read-out: IC50; summary of the method: as §3
[5] = Cytotoxicity against African green monkey Vero cells; type: cell-based; details: chlorocebus sabaeus
Summary of the method: (§4)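 Vero monolayers or THP-1 cells (made adherent with 10 ng/mL PMA), in RPMI 1640 with 10% hiFCS, were exposed to compound (0.3–300 µg/mL) for 72 h at 37 °C, 5% CO2. Viability was measured by MTT, with formazan dissolved in DMSO and read at 580 nm. % cytotoxicity was calculated against untreated cells; CC50 came from sigmoidal regression, given as mean ± SD.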

[6] = system: Leishmania infantum; assay: Antiparasitic activity against promastigote stage of Leishmania infantum infected in THP1 cells assessed as parasite growth inhibition […] by hemocytometery; type: functional, organism-based; details: THP-1; summary of the method: as §1
[7] = Selectivity index, ratio of CC50 for human THP1 cells to IC50 for promastigote stage of Leishmania infantum; type: functional, THP-1; summary of the method: as §2
[8] = Cytotoxicity against human THP1 cells; type: cell-based; details: THP-1 cells; summary of the method: as §4
[9] = Selectivity index, ratio of CC50 for African green monkey Vero cells to IC50 for amastigote stage of Trypanosoma cruzi; type: functional; summary of the method: as §2
[10] = Selectivity index, ratio of CC50 for human THP1 cells to IC50 for amastigote stage of Leishmania infantum; type: functional, THP-1; summary of the method: as §2
[11] = system: Leishmania infantum; assay: Antiparasitic activity against promastigote stage of Leishmania infantum assessed as parasite growth inhibition after 72 hrs by hemocytometery

Row | Structure (SMILES) | IC50 [1] [µM] | Selectivity Index [2] | IC50 [3] [µM] | IC50 [4] [µM] | CC50 [5] [µM] | IC50 [6] [µM] | Selectivity Index [7] | CC50 [8] [µM] | Selectivity Index [9] | Selectivity Index [10] | IC50 [11] [µM]
1 | O[C@@H]1Cc2cc(OC(F)(F)F)ccc2N[C@H](c2cccs2)C1 | 87.8 | 0.2 | > 101 | > 101 | 20.4 | 13.8 | 4.4 | 61.5 |  |  | 
2 | O[C@@H]1Cc2cc(F)ccc2N[C@H](c2ccoc2)C1 | 177 | 5.9 | > 405 | > 405 | 1040 | 365 | 1.9 | 689 |  |  | 
3 | Cc1ccsc1[C@@H]1C[C@H]2Cc3ccccc3N1O2 (racemic) | 27.6 | 16.4 | 134 | 368 | 453 |  | 6.7 | 377 | 3.4 | 1 | 56.6
4 | Clc1ccc2c(c1)C[C@@H]1C[C@@H](c3ccc(Br)s3)N2O1 (racemic) | 14.7 | 113.4 | 23.9 | 65.2 | 1660 |  | >117.9 | > 1690 | 69.8 | >25.9 | 14.3
5 | Fc1ccc2c(c1)C[C@@H]1C[C@@H](c3cccs3)N2O1 (racemic) | 104 | 13.5 | 103 | 177 | 1400 |  | 86.6 | 991 | 13.5 | 5.6 | 11.5
6 | Cc1ccsc1[C@@H]1C[C@H]2Cc3cc(F)ccc3N1O2 (racemic) | 102 | 5.9 | 330 | 204 | 601 |  | 2.9 | 221 | 1.8 | 1.1 | 75.9
7 | Cc1ccc([C@@H]2C[C@H]3Cc4ccccc4N2O3)o1 (racemic) | 92.9 | 5.7 | > 415 | 398 | 533 |  | 14.5 | 394 |  | 1 | 27.3
8 | FC(F)(F)Oc1ccc2c(c1)C[C@@H]1C[C@@H](c3ccco3)N2O1 (racemic) | 166 | 0.6 | 319 | 172 | 93.4 |  | 19.9 | 319 | 0.3 | 1.9 | 16
9 | Cc1ccc([C@@H]2C[C@H]3Cc4cc(OC(F)(F)F)ccc4N2O3)o1 (racemic) | 89.2 | 4.6 | 212 | > 308 | 414 |  | 16.3 | 176 | 2 |  | 10.8
10 | Cc1ccc([C@@H]2C[C@H](O)Cc3ccccc3N2)s1 (relative stereo) | 22.8 | 41.9 | 131 | > 128 | 956 |  | 5.5 | 608 | 7.3 |  | 111
11 | c1csc([C@@H]2C[C@H]3Cc4ccccc4N2O3)c1 (relative stereo) | 198 | 11.6 | > 411 | 406 | 2310 |  | 45.7 | 727 |  | 1.8 | 15.9
12 | O[C@@H]1Cc2ccccc2N[C@H](c2cccs2)C1 (relative stereo) | 219 | 4.5 | > 408 | 138 | 986 |  | 5.3 | 773 |  | 5.6 | 146
